Laboratory results from ChEMBL document CHEMBL1165845, “Synthesis and biological evaluation of analogues of a novel inhibitor of beta-amyloid secretion” (J Med Chem, 2010).

Key:
Type in all cases: cell-based
Design in all cases: scale not given: the % may be the effect or the level left
H4 [1] = experiment: Induction of alpha-secretase-mediated reduction in amyloid beta secretion in human H4 cells expressing wild type betaAPP695 at 10 uM after 24 hrs […] relative to control
Method in brief: (§1)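 Serum-starved H4βAPP695wt cells are treated for 24 h with drug in DMSO (0.02% DMSO vehicle control). Total Aβ in conditioned medium is measured by sandwich ELISA with 6E10 capture and 4G8 detection, normalized to lysate protein by BCA. Cytotoxicity is read as total cell protein. Quadruplicate wells in 1-4 independent experiments give the % decrease versus vehicle.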

H4 [2] = experiment: Cytotoxicity against human H4 cells expressing wild type betaAPP695 assessed as decrease in cell protein at 10 uM after 24 hrs; conditions: h4, 24 h; method in brief: as §1
H4 [3] = experiment: Cytotoxicity against human H4 cells expressing wild type betaAPP695 assessed as decrease in cell protein at 30 uM after 24 hrs; conditions: h4, 24 h; method in brief: as §1
H4 [4] = experiment: Induction of alpha-secretase-mediated reduction in amyloid beta secretion in human H4 cells expressing wild type betaAPP695 at 30 uM after 24 hrs […] relative to control; method in brief: as §1

Structure (SMILES) | Activity (H4 [1]) [%] | Activity (H4 [2]) [%] | Activity (H4 [3]) [%] | Activity (H4 [4]) [%]
COc1ccc(CSCCNC(=O)c2c(Cl)cccc2Cl)cc1 | 1.6 | 6.7 | 12.7 | 1.1
COc1cc(CSCCNC(=O)c2c(Cl)cccc2Cl)cc(OC)c1 | 47.9 | 2 | -8.7 | 80.4
O=C(NCCCCNC(=O)c1c(Cl)cccc1Cl)c1c(Cl)cccc1Cl | 4 |  |  | 
O=C(NCCSCc1ccc(Cl)c(Cl)c1)c1ccccc1Cl | 0.7 |  |  | 
CCOC(=O)c1cccc(CSCCNC(=O)c2c(Cl)cccc2Cl)c1 | 3 | 5.8 | 5.4 | 10.1
O=C(NCCSCc1ccc(F)cc1)c1c(F)cccc1Cl | 27.3 |  |  | 
O=C(NCCSCc1ccc(Cl)cc1)c1c(Cl)cccc1Cl | 21.8 | -6.4 | 3 | 36.5
O=C(NCCSCc1cccc(Cl)c1)c1ccc(F)cc1 | 6.4 |  |  | 
O=C(NCCNC(=O)c1c(Cl)cccc1Cl)c1c(Cl)cccc1Cl | 7.6 |  |  | 
O=C(CSCc1c(F)cccc1Cl)NCc1ccccc1Cl | 47.8 |  |  | 
O=C(O)c1cccc(CSCCNC(=O)c2c(Cl)cccc2Cl)c1 | -11.4 | 7.1 | 3.2 | -3.8
O=C(NCCSCc1ccc(Cl)cc1Cl)c1ccc(Cl)cc1Cl | 39.8 |  |  | 
O=C(NCC[S+]([O-])Cc1cccc(O)c1)c1c(Cl)cccc1Cl (stereo not drawn) | -23.7 | 2.8 | 4.4 | 15.9
O=C(NCCSCc1cccc([N+](=O)[O-])c1)c1c(Cl)cccc1Cl | 58.5 | 7.5 | 24.6 | 72.5
O=C(NCCSCc1ccccc1)c1ccccc1 | -5.7 | 0.7 | -4.1 | 5.5
O=C(NCCSCc1cccc(Cl)c1)c1c(C(F)(F)F)cccc1C(F)(F)F | 6.2 | -4.2 | -0.4 | 13.5
O=C(NCCSCc1ccc(O)cc1)c1c(Cl)cccc1Cl | 13.1 | 8.7 | 4.4 | 56.7
CN(C)CCNC(=O)c1c(Cl)cccc1Cl | 6.6 |  |  | 
O=C(NCCSCc1cccc(F)c1)c1c(F)cccc1F | -16.8 | 0.1 | 1.8 | -15.5
O=C(NCCSCc1cccc(Cl)c1)c1ccccc1Cl | 4.7 |  |  | 
O=C(NCCSc1ccccc1)c1ccccc1Cl | -4.4 |  |  | 
O=C(NCCCCNC(=O)c1ccccc1Br)c1ccccc1Br | 7.9 |  |  | 
NC(=O)c1c(Cl)cccc1CSCCNC(=O)c1c(Cl)cccc1Cl | 44.7 | 2.5 | -5.6 | 49.7

Structure (SMILES) | Activity (H4 [1]) [%] | Activity (H4 [2]) [%] | Activity (H4 [3]) [%] | Activity (H4 [4]) [%]
O=C(NCCSCc1ccc(Cl)cc1)c1ccccc1Cl | -12 |  |  | 
O=C(NCCS(=O)(=O)Cc1cccc(Cl)c1)c1c(Cl)cccc1Cl | 8.9 | -2.2 | -3.8 | 9.3
O=C(NCC[S+]([O-])Cc1cccc(Cl)c1)c1c(Cl)cccc1Cl (stereo not drawn) | 4 | -4.9 | 7.3 | -16.5
COc1cccc(CSCCNC(=O)c2c(OC)cccc2OC)c1 | 6.2 | 0.5 | 3.9 | -0.6
N=C(NO)c1cccc(CSCCNC(=O)c2c(Cl)cccc2Cl)c1 |  | 9.2 | 5.9 | 
O=C(NCCSCc1cccc(O)c1)c1c(O)cccc1O | -22.5 | 10.5 | 14.3 | -25.2
N#Cc1cccc(CSCCNC(=O)c2c(Cl)cccc2Cl)c1 | 20 | -4.8 | 4.3 | 38.7
Clc1cccc(CSCCNCc2c(Cl)cccc2Cl)c1 | 45.2 | -3.6 | 6.6 | 45.6
O=Cc1cccc(CSCCNC(=O)c2c(Cl)cccc2Cl)c1 | 19.9 | 1.5 | -2.1 | 36.4
COc1cccc(CS(=O)(=O)CCNC(=O)c2c(Cl)cccc2Cl)c1 | 5.3 | 1.2 | 8.9 | 4.9
Cc1cccc(C)c1C(=O)NCCSCc1cccc(Cl)c1 | 29.5 | 0.9 | -9.4 | 51.6
O=C(NCCSCc1cccc(OCCOCCO)c1)c1c(Cl)cccc1Cl | 17.4 | -7.3 | 6.1 | 24.3
O=C(NCCS(=O)(=O)Cc1ccc(F)cc1)c1c(F)cccc1Cl | 39.2 |  |  | 
O=C(NCc1ccccc1)c1c(F)cccc1Cl | 3.8 |  |  | 
CN(C)CCCNC(=O)c1c(Cl)cccc1Cl | 15.8 |  |  | 
O=C(NCCSCc1ccccc1Cl)c1ccccc1Cl | 4 |  |  | 
O=C(NC1CC1)c1cccc(CSCCNC(=O)c2c(Cl)cccc2Cl)c1 | 1.9 | 0 | -1 | 11
O=C(NCCSCc1cccc(Cl)c1)c1c(Br)cccc1Br | 74.2 | 6.7 | 20.8 | 83.4
O=C(NCCSCc1cccc(Cl)c1)c1ccccc1 | 0.3 | 2.4 | -4.5 | 10.7
COc1cccc(CSCCNC(=O)c2c(Cl)cccc2OC)c1 | -2.9 | 1.9 | 9.3 | -4.7
O=C(NCCSCc1cccc(NC(=O)C2CC2)c1)c1c(Cl)cccc1Cl | -21.4 | 3 | 3.2 | -2
Oc1c(Cl)cc(Cl)cc1/C=N/CCSCc1ccccc1Cl | 5.3 |  |  | 
O=C(NCCSCc1cccc(Br)c1)c1c(Br)cccc1Br | 78.6 | 9.8 | 23.9 | 87.3

Structure (SMILES) | Activity (H4 [1]) [%] | Activity (H4 [2]) [%] | Activity (H4 [3]) [%] | Activity (H4 [4]) [%]
O=C(NCCSCc1cccc(C(F)(F)F)c1)c1c(Cl)cccc1Cl | 73.9 | 19 | 47.8 | 93.4
O=C(NCCNC(=O)c1ccccc1F)c1ccccc1F | 0.2 |  |  | 
O=C(NCCOCc1ccccc1)c1ccccc1Cl | 10.3 |  |  | 
N#Cc1c(Cl)cccc1CSCCNC(=O)c1c(Cl)cccc1Cl | 48.7 | 3.5 | 1.3 | 52.3
O=C(NCCSCc1cccc(Br)c1)c1c(Cl)cccc1Cl | 75 | 12.3 | 38.6 | 90.1
O=C(Cc1c(Cl)cccc1Cl)NCCSCc1cccc(Cl)c1 | 6.7 | -1.3 | -0.7 | 13.5
COc1cccc(OC)c1C(=O)NCCSCc1cccc(Cl)c1 | -13.1 | 7.1 | -0.6 | 11.2
COCCCNC(=O)c1c(Cl)cccc1Cl | 6.9 |  |  | 
CC(C)(CNC(=O)c1c(Cl)cccc1Cl)SCc1ccc(F)cc1 | 37 |  |  | 
O=C(NCCSCc1cccc(Cl)c1)c1c(F)cccc1F | 4.9 | 5.1 | 8.1 | 21.6
O=C(NCCOCc1cccc(Cl)c1)c1c(Cl)cccc1Cl | 10.5 | -9.9 | 4.2 | -5.1
O=C(NCCSCc1ccc(Cl)c(Cl)c1)c1ccc(Cl)cc1Cl | 4.3 |  |  | 
O=C(NCCSCc1cccc(F)c1)c1c(Cl)cccc1Cl | 10.2 | 2.6 | 3.7 | 36.1
O=C(NCCSCc1cccc(Cl)c1)c1c([N+](=O)[O-])cccc1[N+](=O)[O-] | 28.8 | 0.1 | 17.8 | 52.9
N/C(=N\O)c1cccc(CSCCNC(=O)c2c(Cl)cccc2Cl)c1 | -1.5 |  |  | 1.6
O=C(NCCSCc1cc(O)cc(O)c1)c1c(Cl)cccc1Cl | 3.1 | -0.4 | -0.7 | 17.2
Nc1cccc(CSCCNC(=O)c2c(Cl)cccc2Cl)c1 | 0.1 | 15.3 | 13.1 | 17
O=C(NCCSCc1cccc(O)c1O)c1c(Cl)cccc1Cl | -4.3 | -4.8 | 14 | 33.1
NC(=O)c1cccc(CSCCNC(=O)c2c(Cl)cccc2Cl)c1 | 6.2 | -2.8 | -8.6 | 32.3
COc1cccc(CSCCNC(=O)c2c([N+](=O)[O-])cccc2[N+](=O)[O-])c1 | -14.1 | 3.7 | -3.8 | -2.8
CCN(CC)CCCNC(=O)c1c(Cl)cccc1Cl | 5.1 |  |  | 
COc1cccc(C[S+]([O-])CCNC(=O)c2c(Cl)cccc2Cl)c1 (stereo not drawn) | -13.6 | 1.6 | 9.2 | -15.8
O=C(NCCS(=O)(=O)Cc1cccc(O)c1)c1c(Cl)cccc1Cl | -10.1 | 7.7 | 4.4 | 9.6
